Source: PubChem
Sampled rows, rich in hits. Any-hit rate of the full collection: about 3.4%.
UCH37 inh: blocks the human deubiquitinase UCH37 | purified proteasome/UCH37, Ub-AMC cleavage fluorescence | hit rate 0.33% among 330,000 | Q9Y5K5 | inhibition, % (no concentration beside the values);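 active = mean inhibition over replicate wells above about 20%, limit read from the data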;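 also: 0% = compound-free wells with enzyme and 100% = wells lacking proteasome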
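Material: human UCH37 enzyme supplied as purified proteasome complex / Amount: 0.15 nM proteasome as dispensed / Buffer or medium: pH 7.4 Tris-HCl (50 mM) with ovalbumin, ATP-MgCl2, DTT / Times: preincubation 30 min, reaction 25 min, room temperature / Technique: AMC fluorescence from Ub-AMC cleavage, excitation 355 nm, emission 460 nm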
AHR act: human AHR activation; AHR-responsive luciferase reporter cells, luminescence; activation, % at 5 µM; AID 2796; hit rate 2.5% among 320,000; P35869; in the data active = activation above about 47%;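 also: 0% = vehicle wells and 100% = reference agonist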
PolyA inh: inhibitors of polyadenylation in S. cerevisiae | S. cerevisiae SKY197-pL101 polyadenylation reporter, beta-gal luminescence; efflux-impaired pdr1/pdr3 knockout yeast; score 100 = 6 SD above DMSO | activity score, % at 12 µM | hit rate 0.02% among 300,000 | AID 1875;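 active = lowest replicate activity score at least 50, where 100 means six control SD above control mean; inconclusive = lowest score under 50 but half or more replicates reach 50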;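 also: yeast exposed to compound for 9 h at 30 °C; higher score means more reporter readthrough which indicates perturbed polyadenylation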
A3A deaminase: blocks human APOBEC3A ssDNA deamination; P31941; recombinant A3A, FAM/TAMRA ssDNA deamination fluorescence; inhibition, % at 20 µM; hit rate 0.41% among 330,000;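 active = at least 40% inhibition at 20 µM here, with at most 30% in a related deaminase screen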;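 also: plate controls were A3A with DMSO for no effect and wells lacking A3A enzyme for full effect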
Target sequence (P31941 whole entry, looked up): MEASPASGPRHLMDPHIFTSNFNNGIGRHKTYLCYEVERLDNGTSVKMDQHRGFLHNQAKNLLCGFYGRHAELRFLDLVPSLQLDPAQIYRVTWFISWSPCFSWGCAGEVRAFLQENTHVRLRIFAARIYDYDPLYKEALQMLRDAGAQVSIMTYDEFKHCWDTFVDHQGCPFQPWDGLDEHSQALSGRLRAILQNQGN
Arrestin-AP2 inh: human beta-arrestin and AP2 interaction inhibition; FITC-arrestin peptide / GST-AP2 beads, flow cytometry; AP2 beta2 appendage carries R879A mutation; inhibition, % at 10 µM; hit rate 0.31% among 340,000; AID 504490;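 active = inhibition above a set limit, near 3 SD of compounds lacking own fluorescence, cut at about 54% in these data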;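 also: plate controls were DMSO wells for no effect and 5 µM unlabelled arrestin peptide for full effect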
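System: GST-AP2 R879A glutathione beads. Medium: PBS with 0.05% Tween 20 and 0.1% BSA. Also added: FITC-arrestin peptide, 50 nM. Incubation: 12 min plus 1 h, RT. Measured by: high-throughput flow cytometry of beads, ex 488, em 535 nm. Evaluation: percent drop in bead-associated FITC signal.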
A3G deaminase: APOBEC3G (human) deaminase inhibition | Q9HC16 | hit rate 0.28% among 330,000 | inhibition, % at 20 µM | recombinant A3G, ssDNA deamination FAM/TAMRA fluorescence;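 active = inhibition of at least 40% at 20 µM, with no more than 30% in the related APOBEC3A deaminase screen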;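 also: plate controls were DMSO wells with A3G for no effect and wells lacking A3G enzyme for full effect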
Target sequence (Q9HC16 whole entry, looked up): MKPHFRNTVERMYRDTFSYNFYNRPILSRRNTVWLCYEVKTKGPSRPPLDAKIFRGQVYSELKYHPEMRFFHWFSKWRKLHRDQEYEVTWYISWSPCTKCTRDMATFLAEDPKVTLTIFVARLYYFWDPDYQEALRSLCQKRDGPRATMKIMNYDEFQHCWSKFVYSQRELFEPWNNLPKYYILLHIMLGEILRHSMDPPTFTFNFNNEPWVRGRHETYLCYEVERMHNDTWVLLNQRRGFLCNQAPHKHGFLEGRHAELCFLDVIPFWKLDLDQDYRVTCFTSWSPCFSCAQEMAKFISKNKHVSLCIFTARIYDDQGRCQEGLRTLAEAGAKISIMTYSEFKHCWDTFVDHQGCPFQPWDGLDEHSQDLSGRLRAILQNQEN
A3A conf: APOBEC3A (human) deaminase inhibition, confirmed; recombinant A3A, ssDNA deaminase UDG fluorescence assay; inhibition, % at 20 µM; hit rate 63% among 1,400; shares compounds with A3A deaminase; AID 493151;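 active = inhibition reaching a set limit, 80% of the first screen's cutoff, at 20 µM in any replicate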;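 also: plate controls were DMSO wells with A3A for no effect and wells lacking A3A enzyme for full effect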
UDG ctr A3A: inhibits UDG, flagging false APOBEC3A inhibitors; inhibition, % at 20 µM; 1,000 tested, under 10 active; UDG counterscreen, FAM/TAMRA uracil oligo fluorescence; shares compounds with A3A deaminase; call rule not given here
Starred values were filed as active, the others as inactive; ? = inconclusive; . = no result given.

SMILES	UCH37 inh	AHR act	PolyA inh	A3A deaminase	Arrestin-AP2 inh	A3G deaminase	A3A conf	UDG ctr A3A
COc1ccc(OCc2cc(C(=O)N3CCCC(OC)C3)no2)c2ccccc12 (stereo unspecified)	.	36	15	-4	-14	0	.	.
CCN1CCN(c2ccc(S(=O)(=O)N3CCCCC3)cc2NC(=O)c2ccc(C)o2)CC1	3	-3	25	63*	-7	7	71*	2
O=C(C=Cc1cccs1)c1cccs1	2	.	.	.	22	.	.	.
Cc1cc(C)n2nc[n+](C)c2n1	2	6	-7	53*	13	22	39*	-2
Cc1ccc(-c2c(C(=O)N/N=C/c3ccco3)nnn2-c2nonc2N)cc1	.	4	-9	61*	-11	4	-2	.
CCC1CCCCN1C(=O)COc1ccccc1NC(C)=O (stereo unspecified)	0	13	2	41*	4	11	3	.
CC(=NNC(=O)CN(c1ccc(Oc2ccccc2)cc1)S(C)(=O)=O)C(C)(C)C	1	.	.	.	.	.	.	.
CCN1C(=NCCc2c[nH]c3ccccc23)N[C@@H](c2ccccc2)[C@H](C(=O)OC)[C@H]1C	-6	19	1	51*	2	4	45*	-2
CCn1c(C)[n+](CC)c2ccc(S(=O)(=O)NC)cc21	0	5	3	76*	-21	21	49*	-2
Nc1ccc(N2CCCCC2)c(S(=O)(=O)Nc2ccccc2Cl)c1	8	4	-4	6	-1	7	.	.
CCN1C(N(C)CCc2cccs2)=N[C@@H](c2ccccc2)C(C(=O)OC)=C1C	1	4	-13	52*	-4	22	52*	-2
CCOC(=O)CN1C(=O)S/C(=C\c2ccc(-c3ccc(C(=O)O)c(Cl)c3)o2)C1=O	-3	1	11	58*	30	16	40*	-12
CCOC(=O)c1sc(N=NC2=C(O)CCCC2=O)c(C(=O)OCC)c1C	2	0	4	40*	20	19	18*	0
COc1ccc(-c2cc(-c3ccc(OC)c(OC)c3)n[nH]2)c(O)c1	3	4	-12	2	-11	2	.	.
CC(CCc1ccccc1)=NNC(=O)c1ccc(CN2CCOCC2)cc1	2	.	.	.	.	.	.	.
COCCCn1c(=C(C#N)C(=O)Nc2ccc(C(=O)O)cc2)sc(=Cc2cccc(OC)c2OC)c1=O	9	.	.	.	.	.	.	.
CC[n+]1c(C)n(C)c2cc(S(=O)(=O)N(C)C)ccc21	1	-4	17	82*	-8	19	77*	-2
O=c1oc(-c2ccccc2)nc2sc3c(c12)CCC3	-6	6	-24	56*	9	22	35*	-3
COc1ccc2c(c1)[N+](C)(C)C(C)(C)C=C2C	1	-2	5	56*	-23	10	82*	4
Cn1cccc1C=Nn1c(-c2ccc(Cl)cc2Cl)n[nH]c1=S	5	.	.	.	.	.	.	.
COc1cc(C=Nn2nnnc2N)ccc1O	-10	.	.	.	.	.	.	.
CCN1C(=NCCCOC(C)C)N[C@@H](CCc2ccccc2)[C@H](C(=O)NCCCOC(C)C)[C@H]1C	0	0	.	42*	-6	9	58*	-2
CC(Nc1ccc(F)cc1)=[N+](C)CCNS(=O)(=O)c1ccc(Cl)cc1	2	2	-5	55*	4	17	-8	.
CCN(CC(=O)Nc1ccc(NC(C)=O)cc1)C(=O)c1ccc(NC2CC2)c([N+](=O)[O-])c1	.	-1	-4	52*	1	24	-1	.
COc1ccc(-c2csc(N(CCCN(C)C)C(=O)c3ccccc3F)n2)cc1	0	-1	11	48*	-7	-9	-6	-1
SMILES	UCH37 inh	AHR act	PolyA inh	A3A deaminase	Arrestin-AP2 inh	A3G deaminase	A3A conf	UDG ctr A3A
CCOC(=O)CC(NS(=O)(=O)c1ccc2[nH]cc(C(=O)O)c(=O)c2c1)c1ccc(OCC)c(OC)c1 (stereo unspecified)	5	-2	-9	47*	-12	14	33*	.
CCOC(=O)NC(=O)CN1C(=O)NC(C)(c2ccccc2)C1=O (stereo unspecified)	2	5	9	72*	1	-9	-7	0
CC(=NNC(=O)c1ccccc1)c1ccc2c(c1)OCO2	3	.	.	.	.	.	.	.
CCn1c(-c2ccccc2Cl)nn(CC(=O)Nc2ccccc2C)c1=S	1	2	-2	66*	1	13	24	.
O=C(NCCN1CCOCC1)c1ccc(Cl)cc1[N+](=O)[O-]	-2	1	-5	46*	-16	-6	10*	-1
O=C(O)c1cccc(-n2cccc2/C=C2/NC(=O)N(Cc3ccccc3F)C2=O)c1	.	-1	20	62*	-5	11	62*	-1
CCCn1c(-c2ccc(F)cc2)n[nH]c1=S	0	0	0	-5	-8	36	.	.
CCOc1ccc2c(c1)[N+](C)(C)C(C)(C)C=C2C	-5	-2	-9	78*	47	18	70*	-2
CC1CCCN(c2ccc([N+](=O)[O-])s2)C1 (stereo unspecified)	15	.	-10	.	3	.	.	.
Cc1ccc(C(C(=O)NC2CCCCC2)N(C(=O)Cc2c[nH]c3ccccc23)c2ccccc2C)o1 (stereo unspecified)	1	15	11	45*	-1	-8	7	-3
CCn1c(SCC(=O)NN=Cc2ccc(C)s2)nc2ccccc21	5	.	.	.	.	.	.	.
CCCn1c(C=NNc2nc3ccccc3[nH]2)nc2ccccc21	7	.	.	.	.	.	.	.
CCn1c(C)[n+](CC)c2ccc(C(=O)N(C)c3ccccc3)cc21	4	1	5	71*	-9	19	80*	-2
CN(N=Cc1ccc(O)cc1O)c1nc(-c2ccccc2)cc(-c2ccccc2)n1	4	.	.	.	.	.	.	.
O=C(O)Cn1cc(C=NNc2ccc([N+](=O)[O-])cn2)c2ccccc21	18	.	.	.	.	.	.	.
